Published values gathered from unrelated publications.
Target: Myosin light chain kinase 2, skeletal/cardiac muscle (MYLK2, Homo sapiens, UniProt Q9H1R3)

CCN1CCN(Cc2ccc(C(=O)Nc3ccc(C)c(Oc4ccc5c(c4)CC(=O)N5)c3)cc2C(F)(F)F)CC1  remaining binding (binding; competition with immobilised ligand; 1 µM): 100%
Cc1nc(C2CCN(C(=O)c3ccc(OC(F)(F)F)cc3N)CC2)c2ncc(N3CCN(C)CC3)cc2n1  remaining binding (cell-free assay; competition with immobilised ligand; 1 µM): 87%
O=C(c1ccc(Nc2ncc(Cl)c(-c3ccc(Cl)s3)n2)cc1)N1CCC(N2CCCC2)CC1  remaining binding (binding; competition with immobilised ligand; 1 µM): 2.4%
C[C@H]1CCN(c2nccc(-c3cnn4ncccc34)n2)C1  remaining binding (binding; 1 µM): 79%
CNC(=O)[C@@H]1CC[C@@H](n2c(-c3ccc4cnccc4c3)nc3ccc(C(=O)NCc4cccc(C(N)=O)c4)cc32)C1  remaining binding (binding; competition with immobilised ligand; 1 µM): 100%
CCC(=O)N[C@@H]1CC[C@H](C(=O)N(C)c2ccc(-c3nc4ccccc4o3)cc2)C1  remaining binding (cell-free assay; competition with immobilised ligand; 1 µM): 79%
CN(CCCC(F)(F)F)c1nccc(-c2cnn3ncccc23)n1  remaining binding (binding; 1 µM): 98%
O=C(NCC1CCOCC1)c1n[nH]cc1NC(=O)c1c(F)cccc1F  remaining binding (binding; competition with immobilised ligand; 1 µM): 100%
N[C@H]1CCN(c2nccc(-c3cnn4ncccc34)n2)C1  remaining binding (binding; 1 µM): 92%
O=C(N1CCS(=O)(=O)CC1)N1C[C@H](c2ccc(OC(F)(F)F)cc2)C[C@H](c2nc(C3CC3)no2)C1  remaining binding (cell-free assay; competition with immobilised ligand; 1 µM): 100%
COc1cnc(Nc2cccc(S(N)(=O)=O)c2)nc1N1CCN(c2ccccc2)C(=O)C1  remaining binding (binding; competition with immobilised ligand; 1 µM): 100%
COc1ccnn2ncc(-c3ccnc(N(C)C)n3)c12  remaining binding (binding; 1 µM): 96%
Cc1c(C(=O)O)cc(-c2ccc(C3CCNCC3)cc2)c2ccc(-c3ccc(C(F)(F)F)cc3)cc12  remaining binding (binding; competition with immobilised ligand; 1 µM): 100%
COc1ncc2cc3ccccc3nc2c1C#N  remaining binding (binding; competition with immobilised ligand; 5 µM): 84%
O=C(NCCCN1CCOCC1)c1ccc(Nc2nccc(-c3cc4ccccc4s3)n2)cc1  remaining binding (binding; competition with immobilised ligand; 1 µM): 9.1%
Cc1cnn2ncc(-c3ccnc(N(C)C)n3)c2c1  remaining binding (binding; 1 µM): 100%
CN(C)CC#Cc1ccc(OCCCc2sc(N3CCc4cccc(C(=O)Nc5nc6ccccc6s5)c4C3)nc2C(=O)O)c(F)c1  remaining binding (cell-free assay; competition with immobilised ligand; 1 µM): 100%
c1cnn2ncc(-c3ccnc(N4CCC45COC5)n3)c2c1  remaining binding (binding; 1 µM): 77%
CC(=O)C1=C(C)N(c2cccc(C(F)(F)F)c2)C(=O)N[C@@H]1c1ccc(C#N)nc1  remaining binding (cell-free assay; competition with immobilised ligand; 1 µM): 100%
Cc1cnc(Nc2ccc(C(=O)N3CCC(N4CCCC4)CC3)cc2)nc1-c1cc2ccccc2s1  remaining binding (binding; competition with immobilised ligand; 1 µM): 1.8%
